{
  "source": "ChEMBL document CHEMBL2150946",
  "about": "“Rationally designed cyclic analogues of luteinizing hormone-releasing hormone: enhanced enzymatic stability and biological properties” (Eur J Med Chem, 2012)",
  "key": {"HEK293": {"tested_on": "HEK293", "test": "(§1) Displacement of [125I]-Tyr6, His5 from human LHRH1 receptor expressed in HEK 293 cells after 16 to 19 hrs by gamma counter", "format": "cell-based", "outline": "(§2)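 Competition binding on membranes from HEK 293 cells stably expressing human LHRH-I receptor, in HEPES buffer with CaCl2, MgCl2 and 0.5% BSA, pH 7.4. Radioligand was 120,000–240,000 cpm [125I-Tyr6,His5]LHRH with rising peptide concentrations, 16–19 h at 4 °C. Samples were filtered on PEI-soaked GF/C and gamma counted. Data were fitted to a one-site model by nonlinear regression; 3–4 experiments.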"}, "[1]": {"test": "as §1", "format": "cell-based", "conditions": "hek293", "outline": "as §2"}, "[2]": {"test": "Metabolic stability in mouse renal epithelial cell membranes assessed as compound remaining at 10 nM measured at 30 mins", "format": "ADME, cell-based", "conditions": "for remaining at 0.5 h, 0.01 µM: renal epithelial cell membranes, read-out: Stability", "outline": "(§3)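 Mouse kidney membranes (100,000 × g pellet) in 20 mM phosphate/100 mM NaCl, pH 7.4, at 4 mg/ml protein, incubated with 10 nM peptide at 37 °C with shaking. Sampling at 0, 30, 60 and 120 min was stopped with acetonitrile. LC-MS/MS (MRM) peak areas are expressed relative to t = 0 (100%).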"}, "[3]": {"test": "Half life in overnight fasted C57BL/6N mouse at 1 mg/kg, ip", "format": "ADME, organism-based", "set-up": "dose 1 mg/kg, route intraperitoneal", "conditions": "in vivo", "outline": "(§4)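 Male C57BL/6 mice, fasted 12 h overnight, given 1 mg kg-1 i.p. in saline. Blood was taken by cardiac puncture under isoflurane at 1, 2, 4 and 6 h post-dose (n = 5). Plasma was deproteinized and peptide was quantified by LC-MS/MS (MRM) against an internal standard using nine-point calibration curves. Parameters were derived from the plasma concentration–time data.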"}, "[4]": {"test": "Drug excretion in overnight fasted C57BL/6N mouse assessed as elimination rate constant at 1 mg/kg, ip", "format": "ADME, organism-based", "set-up": "dose 1 mg/kg, route intraperitoneal", "conditions": "in vivo, read-out: Drug excretion (converted)", "outline": "as §4"}, "[5]": {"test": "Analytical recovery in overnight fasted C57BL/6N mouse plasma assessed as compound recovered at 5 ng/mL, ip"}, "[6]": {"test": "Cmax in overnight fasted C57BL/6N mouse at 1 mg/kg, ip", "format": "ADME, organism-based", "set-up": "dose 1 mg/kg, route intraperitoneal", "conditions": "in vivo", "outline": "as §4"}, "Mus musculus [7]": {"tested_on": "Mus musculus", "test": "Agonist activity at LHRH1 receptor in C57BL/6N mouse assessed as release of testosterone in plasma at 1 ug/kg, ip", "format": "functional, organism-based", "outline": "(§5)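 Male C57BL/6N mice were pretreated i.p. with saline. After 15 min, peptide was given i.p. at 1 or 100 µg kg-1 (n = 5). Plasma testosterone was measured by LC-MS/MS with a dexamethasone internal standard.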"}, "[8]": {"test": "AUC in overnight fasted C57BL/6N mouse at 1 mg/kg, ip", "format": "ADME, organism-based", "set-up": "dose 1 mg/kg, route intraperitoneal", "conditions": "plasma", "outline": "as §4"}, "Plasma": {"tested_on": "Plasma", "test": "Metabolic stability in overnight fasted C57BL/6N mouse plasma at 1 mg/kg, ip", "format": "ADME, organism-based", "set-up": "dose 1 mg/kg, route intraperitoneal", "conditions": "in vivo", "outline": "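Plasma peptide stability in vivo: fasted male C57BL/6 mice received 1 mg kg-1 i.p. in saline. Cardiac-puncture plasma was collected at 1, 2, 4 and 6 h (n = 5). Peptide was measured by LC-MS/MS after protein precipitation.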"}, "Mus musculus [9]": {"tested_on": "Mus musculus", "test": "Agonist activity at LHRH1 receptor in C57BL/6N mouse assessed as testosterone AUC (1 to 6 hrs) at 1 mg/kg, ip", "format": "functional", "conditions": "route intraperitoneal", "outline": "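Male C57BL/6N mice were dosed 1 mg kg-1 i.p. with saline vehicle controls (n = 5). Cardiac-puncture plasma was taken at 1, 2, 4 and 6 h. Testosterone was quantified by LC-MS/MS with a dexamethasone internal standard, calibrated 0.05–100 ng mL-1. AUC was computed over 1–6 h; mean ± SD.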"}, "[10]": {"test": "Metabolic stability in overnight fasted C57BL/6N mouse plasma assessed as compound remaining at 50 ng/mL, ip", "format": "ADME, cell-free", "conditions": "read-out: Stability", "outline": "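Recovery of spiked peptide from mouse plasma at 5 and 50 ng/mL. Plasma was extracted by protein precipitation and analysed by LC-MS/MS with an internal standard.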"}, "Mus musculus [11]": {"tested_on": "Mus musculus", "test": "Agonist activity at LHRH1 receptor in C57BL/6N mouse assessed as release of testosterone in plasma at 1 ug/kg, ip in presence of cetrorelix", "format": "functional, organism-based", "outline": "(§6)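 Male C57BL/6N mice first received cetrorelix 1 mg kg-1 i.p. After 15 min, peptide was given i.p. at 1 or 100 µg kg-1 (n = 5). Plasma testosterone was quantified by LC-MS/MS with a dexamethasone internal standard.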"}, "[12]": {"test": "Metabolic stability in mouse renal epithelial cell membranes assessed as compound remaining at 10 nM measured at 120 mins", "format": "ADME, cell-based", "conditions": "read-out: Stability", "outline": "as §3"}, "Mus musculus [13]": {"tested_on": "Mus musculus", "test": "Agonist activity at LHRH1 receptor in C57BL/6N mouse assessed as release of testosterone in plasma at 100 ug/kg, ip in presence of cetrorelix", "format": "functional, organism-based", "outline": "as §6"}, "Mus musculus [14]": {"tested_on": "Mus musculus", "test": "Agonist activity at LHRH1 receptor in C57BL/6N mouse assessed as release of testosterone in plasma at 100 ug/kg, ip", "format": "functional, organism-based", "outline": "as §5"}, "[15]": {"test": "Tmax in overnight fasted C57BL/6N mouse at 1 mg/kg, ip", "format": "ADME, organism-based", "set-up": "dose 1 mg/kg, route intraperitoneal", "conditions": "in vivo", "outline": "as §4"}},
  "note": "The source made the active and inactive calls. The calls are words filed in the database; no cut-off is given here.",
  "data": [
    {"smiles": "COc1ccc(C[C@@H]2NC(=O)[C@H](CO)NC(=O)[C@H](Cc3c[nH]c4ccccc34)NC(=O)[C@H](Cc3cnc[nH]3)NC(=O)[C@@H]3CCCN3C(=O)CC(C)NC(=O)[C@@H]3CCN3C(=O)[C@H](CCCNC(=N)N)NC(=O)[C@H](CC(C)C)NC(=O)[C@@H](CC(C)C)NC2=O)cc1", "note": "(some centres not stated)", "values": [
      {"measurement": "inhibition", "setting": "HEK293", "value": "Dose-dependent effect"},
      {"measurement": "pIC50", "setting": "[1]", "value": 5.82},
      {"measurement": "remaining at 0.5 h, 0.01 µM", "setting": "[2]", "value": 90, "unit": "%"}
    ]},
    {"smiles": "CCNC(=O)[C@@H]1CCCN1C(=O)[C@H](CCCNC(=N)N)NC(=O)[C@H](CC(C)C)NC(=O)[C@@H](CC(C)C)NC(=O)[C@H](Cc1ccc(O)cc1)NC(=O)[C@H](CO)NC(=O)[C@H](Cc1c[nH]c2ccccc12)NC(=O)[C@H](Cc1c[nH]cn1)NC(=O)[C@@H]1CCC(=O)N1", "note": "[LEUPROLIDE]", "values": [
      {"measurement": "half-life", "setting": "[3]", "value": 42, "unit": "min"},
      {"measurement": "k el", "setting": "[4]", "value": 0.000278, "unit": "s⁻¹"},
      {"measurement": "recovered at 5 ng/mL", "setting": "[5]", "value": "> 90", "unit": "%"},
      {"measurement": "Cmax", "setting": "[6]", "value": 190, "unit": "ng/mL"},
      {"measurement": "Activity", "setting": "Mus musculus [7]", "value": "Active"},
      {"measurement": "AUC", "setting": "[8]", "value": 138, "unit": "ng·h/mL"},
      {"measurement": "Stability", "setting": "Plasma", "value": "Stable"},
      {"measurement": "Activity", "setting": "Mus musculus [9]", "value": 244.1, "unit": "ng·h/mL"},
      {"measurement": "inhibition", "setting": "HEK293", "value": "Dose-dependent effect"},
      {"measurement": "pIC50", "setting": "[1]", "value": 9.12},
      {"measurement": "remaining at 50 ng/mL", "setting": "[10]", "value": "> 90", "unit": "%"},
      {"measurement": "remaining at 0.5 h, 0.01 µM", "setting": "[2]", "value": 3, "unit": "%"},
      {"measurement": "Activity", "setting": "Mus musculus [11]", "value": "inactive"}
    ]},
    {"smiles": "COc1ccc(C[C@@H]2NC(=O)[C@H](CO)NC(=O)[C@H](Cc3c[nH]c4ccccc34)NC(=O)[C@H](Cc3cnc[nH]3)NC(=O)[C@@H]3CCCN3C(=O)CNC(=O)[C@@H]3CCN3C(=O)[C@H](CCCNC(=N)N)NC(=O)[C@H](CC(C)C)NC(=O)[C@@H](Cc3c[nH]c4ccccc34)NC2=O)cc1", "values": [
      {"measurement": "inhibition", "setting": "HEK293", "value": "Dose-dependent effect"},
      {"measurement": "pIC50", "setting": "[1]", "value": 5.58},
      {"measurement": "remaining at 0.5 h, 0.01 µM", "setting": "[2]", "value": 68, "unit": "%"}
    ]},
    {"smiles": "CC(C)C[C@H](NC(=O)CNC(=O)[C@H](Cc1ccc(O)cc1)NC(=O)[C@H](CO)NC(=O)[C@H](Cc1c[nH]c2ccccc12)NC(=O)[C@H](Cc1cnc[nH]1)NC(=O)[C@@H]1CCC(=O)N1)C(=O)N[C@@H](CCCNC(=N)N)C(=O)N1CCC[C@H]1C(=O)NCC(N)=O", "note": "[GONADORELIN]", "values": [
      {"measurement": "inhibition", "setting": "HEK293", "value": "Dose-dependent effect"},
      {"measurement": "Stability", "setting": "[2]; epithelial cell, 0.5 h, 0.01 µM", "value": "Unstable"}
    ]},
    {"smiles": "CC(C)C[C@@H]1NC(=O)[C@@H](CC(C)C)NC(=O)[C@H](Cc2ccc(O)cc2)NC(=O)[C@H](CO)NC(=O)[C@H](Cc2c[nH]c3ccccc23)NC(=O)[C@H](Cc2cnc[nH]2)NC(=O)[C@@H]2CCCN2C(=O)C[C@H](C)NC(=O)[C@@H]2CCCN2C(=O)[C@H](CCCNC(=N)N)NC1=O", "values": [
      {"measurement": "remaining at 2 h, 0.01 µM", "setting": "[12]", "value": 100, "unit": "%"},
      {"measurement": "half-life", "setting": "[3]", "value": 30, "unit": "min"},
      {"measurement": "k el", "setting": "[4]", "value": 0.000278, "unit": "s⁻¹"},
      {"measurement": "recovered at 5 ng/mL", "setting": "[5]", "value": "> 90", "unit": "%"},
      {"measurement": "Cmax", "setting": "[6]", "value": 834, "unit": "ng/mL"},
      {"measurement": "AUC", "setting": "[8]", "value": 808, "unit": "ng·h/mL"},
      {"measurement": "Activity", "setting": "Mus musculus [13]", "value": "inactive"},
      {"measurement": "Stability", "setting": "Plasma", "value": "Stable"},
      {"measurement": "Activity", "setting": "Mus musculus [9]", "value": 61.1, "unit": "ng·h/mL"},
      {"measurement": "inhibition", "setting": "HEK293", "value": "Dose-dependent effect"},
      {"measurement": "pIC50", "setting": "[1]", "value": 6.17},
      {"measurement": "remaining at 50 ng/mL", "setting": "[10]", "value": "> 90", "unit": "%"},
      {"measurement": "Activity", "setting": "Mus musculus [14]", "value": "Active"},
      {"measurement": "remaining at 0.5 h, 0.01 µM", "setting": "[2]", "value": 100, "unit": "%"},
      {"measurement": "Tmax", "setting": "[15]", "value": 60, "unit": "min"}
    ]},
    {"smiles": "CC(C)C[C@@H]1NC(=O)[C@@H](CC(C)C)NC(=O)[C@H](Cc2ccc(O)cc2)NC(=O)[C@H](CO)NC(=O)[C@H](Cc2c[nH]c3ccccc23)NC(=O)[C@H](Cc2cnc[nH]2)NC(=O)[C@@H]2CCCN2C(=O)CCCCCNC(=O)C[C@H](C)NC(=O)[C@@H]2CCCN2C(=O)[C@H](CCCNC(=N)N)NC1=O", "values": [
      {"measurement": "inhibition", "setting": "HEK293", "value": "Dose-dependent effect"},
      {"measurement": "pIC50", "setting": "[1]", "value": 5.31},
      {"measurement": "remaining at 0.5 h, 0.01 µM", "setting": "[2]", "value": 72, "unit": "%"}
    ]},
    {"smiles": "COc1ccc(C[C@@H]2NC(=O)[C@H](CO)NC(=O)[C@H](Cc3c[nH]c4ccccc34)NC(=O)[C@H](Cc3cnc[nH]3)NC(=O)[C@@H]3CCCN3C(=O)CCCCCNC(=O)C[C@H](C)NC(=O)[C@@H]3CCCN3C(=O)[C@H](CCCNC(=N)N)NC(=O)[C@H](CC(C)C)NC(=O)[C@@H](CC(C)C)NC2=O)cc1", "values": [
      {"measurement": "inhibition", "setting": "HEK293", "value": "Dose-dependent effect"},
      {"measurement": "pIC50", "setting": "[1]", "value": 5.54},
      {"measurement": "remaining at 0.5 h, 0.01 µM", "setting": "[2]", "value": 90, "unit": "%"}
    ]}
  ]
}
